Columns and labels:
[1] = system: Rattus norvegicus; test: Tissue uptake (liver) of [125I]- after administration of [125I]-labeled compound to immature female rats (n=3) in the absence of 60 microg coinjected estradiol after 24 hours; assay type: ADME, organism-based; settings: in vivo
Summary of the method: (§1)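 Immature female Fischer rats, 24 days old, 55-60 g, unanesthetized in retention cages, given HPLC-purified 125I-labeled steroid (3 μCi, 111 kBq) via lateral tail vein in 200 μL of 9% ethanol-saline with 1% Tween-80. The blocking group was coinjected with 60 μg unlabeled estradiol and sampled at 1 h. Animals were killed under ether at 0.5-24 h. Tissues were KCl-washed, blotted, weighed and gamma-counted. Results are % ID/g, with variation as small-sample-corrected %CV.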

[2] = system: Rattus norvegicus; test: Tissue uptake (spleen) of [125I]- after administration of [125I]-labeled compound to immature female rats (n=4) in the absence of 60 microg coinjected estradiol after 2 hours; assay type: ADME, organism-based; settings: in vivo
Summary of the method: (§2)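 Immature female Fischer rats, 24 days old, 55-60 g, unanesthetized in retention cages, got HPLC-purified n.c.a. 125I-labeled steroid (3 μCi, 111 kBq) by lateral tail vein. Dose was given in 200 μL saline with 9% ethanol and 1% Tween-80. Deep ether anesthesia, axillary artery cut; tissues KCl-washed, blotted, weighed, gamma-counted as % ID/g; variation as small-sample-corrected %CV.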

[3] = system: Rattus norvegicus; test: Tissue uptake (blood) of [125I]- after administration of [125I]-labeled compound to immature female rats (n=3) in the absence of 60 microg coinjected estradiol after 0.5 hours; assay type: ADME, organism-based; settings: in vivo; summary of the method: as §1
[4] = system: Rattus norvegicus; test: Tissue uptake (uterus) of [125I]- after administration of [125I]-labeled compound to immature female rats (n=3) in the presence of 60 microg coinjected estradiol after 1 hour; assay type: ADME, organism-based; settings: in vivo; summary of the method: as §2
[5] = system: Rattus norvegicus; test: Tissue uptake (liver) of [125I]- after administration of [125I]-labeled compound to immature female rats (n=4) in the absence of 60 microg coinjected estradiol after 5 hours; assay type: ADME, organism-based; settings: in vivo; summary of the method: as §1
[6] = system: Rattus norvegicus; test: Tissue uptake (muscle) of [125I]- after administration of [125I]-labeled compound to immature female rats (n=4) in the absence of 60 microg coinjected estradiol after 2 hours; assay type: ADME, organism-based; settings: in vivo; summary of the method: as §1
[7] = system: Rattus norvegicus; test: Tissue uptake (thyroid) of [125I]- after administration of [125I]-labeled compound to immature female rats (n=4) in the absence of 60 microg coinjected estradiol after 2 hours; assay type: ADME, organism-based, Thyroid gland; settings: in vivo; summary of the method: as §2
[8] = system: Rattus norvegicus; test: Tissue uptake (spleen) of [125I]- after administration of [125I]-labeled compound to immature female rats (n=3) in the absence of 60 microg coinjected estradiol after 0.5 hours; assay type: ADME, organism-based; settings: in vivo; summary of the method: as §2
[9] = system: Rattus norvegicus; test: Tissue uptake (lungs) of [125I]- after administration of [125I]-labeled compound to immature female rats (n=3) in the absence of 60 microg coinjected estradiol after 0.5 hours; assay type: ADME, organism-based; settings: in vivo; summary of the method: as §1
[10] = system: Rattus norvegicus; test: Tissue uptake (kidneys) of [125I]- after administration of [125I]-labeled compound to immature female rats (n=3) in the absence of 60 microg coinjected estradiol after 24 hours; assay type: ADME, organism-based, Kidney; settings: in vivo; summary of the method: as §1
[11] = system: Rattus norvegicus; test: Tissue uptake (lungs) of [125I]- after administration of [125I]-labeled compound to immature female rats (n=3) in the presence of 60 microg coinjected estradiol after 1 hour; assay type: ADME, organism-based; settings: in vivo; summary of the method: as §1
[12] = biological target: Estrogen receptor (Mus musculus) (UniProt O08537+P19785); test: Binding affinity at murine estrogen receptor by [3H]estradiol displacement.; assay type: protein assay
Summary of the method: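 Competitive binding in murine uterine cytoplasmic extracts, incubated 18 h at 0-4 °C with 20 nM [3H]estradiol, with or without competing steroids from 2 nM to 20 μM. RBA = 100 × ratio of competitor to unlabeled estradiol concentration giving 50% competition of specific [3H]estradiol binding. Mean of three experiments with SD.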

[13] = system: Rattus norvegicus; test: Tissue uptake (lungs) of [125I]- after administration of [125I]-labeled compound to immature female rats (n=4) in the absence of 60 microg coinjected estradiol after 5 hours; assay type: ADME, organism-based; settings: in vivo; summary of the method: as §1
[14] = system: Rattus norvegicus; test: Tissue uptake (muscle) of [125I]- after administration of [125I]-labeled compound to immature female rats (n=3) in the presence of 60 microg coinjected estradiol after 1 hour; assay type: ADME, organism-based; settings: in vivo; summary of the method: as §1
[15] = system: Rattus norvegicus; test: Tissue uptake (spleen) of [125I]- after administration of [125I]-labeled compound to immature female rats (n=4) in the absence of 60 microg coinjected estradiol after 5 hours; assay type: ADME, organism-based; settings: in vivo; summary of the method: as §2
[16] = system: Rattus norvegicus; test: Tissue uptake (liver) of [125I]- after administration of [125I]-labeled compound to immature female rats (n=3) in the absence of 60 microg coinjected estradiol after 0.5 hours; assay type: ADME, organism-based; settings: in vivo; summary of the method: as §1
[17] = system: Rattus norvegicus; test: Tissue uptake (thyroid) of [125I]- after administration of [125I]-labeled compound to immature female rats (n=3) in the absence of 60 microg coinjected estradiol after 24 hours; assay type: ADME, organism-based, Thyroid gland; settings: in vivo; summary of the method: as §2
[18] = system: Rattus norvegicus; test: Tissue uptake (lungs) of [125I]- after administration of [125I]-labeled compound to immature female rats (n=5) in the absence of 60 microg coinjected estradiol after 1 hour; assay type: ADME, organism-based; settings: in vivo; summary of the method: as §1
[19] = system: Rattus norvegicus; test: Tissue uptake (fat) of [125I]- after administration of [125I]-labeled compound to immature female rats (n=4) in the absence of 60 microg coinjected estradiol after 5 hours; assay type: ADME, organism-based; settings: in vivo; summary of the method: as §1
[20] = system: Rattus norvegicus; test: Tissue uptake (liver) of [125I]- after administration of [125I]-labeled compound to immature female rats (n=4) in the absence of 60 microg coinjected estradiol after 2 hours; assay type: ADME, organism-based; settings: in vivo; summary of the method: as §1
[21] = system: Rattus norvegicus; test: Tissue uptake (kidneys) of [125I]- after administration of [125I]-labeled compound to immature female rats (n=4) in the absence of 60 microg coinjected estradiol after 2 hours; assay type: ADME, organism-based, Kidney; settings: in vivo; summary of the method: as §1
[22] = system: Rattus norvegicus; test: Tissue uptake (muscle) of [125I]- after administration of [125I]-labeled compound to immature female rats (n=5) in the absence of 60 microg coinjected estradiol after 1 hour; assay type: ADME, organism-based; settings: in vivo; summary of the method: as §1
[23] = system: Rattus norvegicus; test: Tissue uptake (lungs) of [125I]- after administration of [125I]-labeled compound to immature female rats (n=3) in the absence of 60 microg coinjected estradiol after 24 hours; assay type: ADME, organism-based; settings: in vivo; summary of the method: as §1
[24] = system: Rattus norvegicus; test: Tissue uptake (thyroid) of [125I]- after administration of [125I]-labeled compound to immature female rats (n=5) in the absence of 60 microg coinjected estradiol after 1 hour; assay type: ADME, organism-based, Thyroid gland; settings: in vivo; summary of the method: as §2
[25] = system: Rattus norvegicus; test: Tissue uptake (spleen) of [125I]- after administration of [125I]-labeled compound to immature female rats (n=3) in the absence of 60 microg coinjected estradiol after 24 hours; assay type: ADME, organism-based; settings: in vivo; summary of the method: as §2
[26] = system: Rattus norvegicus; test: Tissue uptake (uterus) of [125I]- after administration of [125I]-labeled compound to immature female rats (n=4) in the absence of 60 microg coinjected estradiol after 5 hours; assay type: ADME, organism-based; settings: in vivo; summary of the method: as §2
[27] = system: Rattus norvegicus; test: Tissue uptake (liver) of [125I]- after administration of [125I]-labeled compound to immature female rats (n=3) in the presence of 60 microg coinjected estradiol after 1 hour; assay type: ADME, organism-based; settings: in vivo; summary of the method: as §1
[28] = system: Rattus norvegicus; test: Tissue uptake (blood) of [125I]- after administration of [125I]-labeled compound to immature female rats (n=3) in the presence of 60 microg coinjected estradiol after 1 hour; assay type: ADME, organism-based; settings: in vivo; summary of the method: as §1
[29] = system: Rattus norvegicus; test: Tissue uptake (thyroid) of [125I]- after administration of [125I]-labeled compound to immature female rats (n=3) in the absence of 60 microg coinjected estradiol after 0.5 hours; assay type: ADME, organism-based, Thyroid gland; settings: in vivo; summary of the method: as §2
[30] = system: Rattus norvegicus; test: Tissue uptake (kidneys) of [125I]- after administration of [125I]-labeled compound to immature female rats (n=5) in the absence of 60 microg coinjected estradiol after 1 hour; assay type: ADME, organism-based, Kidney; settings: in vivo; summary of the method: as §1

Sequence of Estrogen receptor (Mus musculus) (O08537 whole entry, looked up): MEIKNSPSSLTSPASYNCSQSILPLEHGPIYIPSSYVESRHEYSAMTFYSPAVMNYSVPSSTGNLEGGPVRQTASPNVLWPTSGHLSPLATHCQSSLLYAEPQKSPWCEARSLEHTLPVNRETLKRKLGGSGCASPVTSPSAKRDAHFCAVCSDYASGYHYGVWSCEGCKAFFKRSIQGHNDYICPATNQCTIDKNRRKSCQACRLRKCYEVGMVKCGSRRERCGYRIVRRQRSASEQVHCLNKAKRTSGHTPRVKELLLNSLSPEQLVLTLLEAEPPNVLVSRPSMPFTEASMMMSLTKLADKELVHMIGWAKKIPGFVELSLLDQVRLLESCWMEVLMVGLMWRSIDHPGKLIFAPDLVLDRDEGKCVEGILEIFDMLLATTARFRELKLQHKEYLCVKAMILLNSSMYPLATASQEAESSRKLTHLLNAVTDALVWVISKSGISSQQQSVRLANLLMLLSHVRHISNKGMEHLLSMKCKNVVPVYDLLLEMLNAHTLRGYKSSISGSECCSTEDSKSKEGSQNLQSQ
Sequence of Estrogen receptor (Mus musculus) (P19785 whole entry, looked up): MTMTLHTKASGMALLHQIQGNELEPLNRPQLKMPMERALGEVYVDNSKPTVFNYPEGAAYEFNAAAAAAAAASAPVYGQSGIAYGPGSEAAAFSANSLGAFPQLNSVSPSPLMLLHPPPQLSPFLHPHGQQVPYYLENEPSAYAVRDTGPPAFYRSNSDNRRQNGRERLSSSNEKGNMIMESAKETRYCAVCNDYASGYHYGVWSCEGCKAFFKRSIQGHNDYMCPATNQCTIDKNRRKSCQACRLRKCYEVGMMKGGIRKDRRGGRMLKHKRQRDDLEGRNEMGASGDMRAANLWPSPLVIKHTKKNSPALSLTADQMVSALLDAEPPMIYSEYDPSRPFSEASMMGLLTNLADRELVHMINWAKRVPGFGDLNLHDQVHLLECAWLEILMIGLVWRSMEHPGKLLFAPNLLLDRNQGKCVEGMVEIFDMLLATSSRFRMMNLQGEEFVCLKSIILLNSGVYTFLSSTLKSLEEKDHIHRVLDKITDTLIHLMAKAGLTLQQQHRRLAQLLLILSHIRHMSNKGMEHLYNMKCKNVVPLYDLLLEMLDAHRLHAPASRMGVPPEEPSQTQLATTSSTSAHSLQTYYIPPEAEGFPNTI

| ID/g [1] [%] | ID/g [2] [%] | ID/g [3] [%] | ID/g [4] [%] | ID/g [5] [%] | ID/g [6] [%] | ID/g [7] [%] | ID/g [8] [%] | ID/g [9] [%] | ID/g [10] [%] | ID/g [11] [%] | relative binding affinity (RBA) [12] | ID/g [13] [%] | ID/g [14] [%] | ID/g [15] [%] | ID/g [16] [%] | ID/g [17] [%] | ID/g [18] [%] | ID/g [19] [%] | ID/g [20] [%] | further results | Compound |
| --- | --- | --- | --- | --- | --- | --- | --- | --- | --- | --- | --- | --- | --- | --- | --- | --- | --- | --- | --- | --- | --- |
| 0.13 | 0.33 | 0.45 | 0.34 | 0.72 | 0.15 | 66.19 | 0.57 | 0.82 | 0.3 | 0.43 | 55.2 | 0.19 | 0.27 | 0.22 | 1.94 | 334.84 | 0.54 | 0.38 | 1.09 | ID/g [21]: 0.5%; ID/g [22]: 0.32%; ID/g [23]: 0.03%; ID/g [24]: 45.15%; ID/g [25]: 0.08%; ID/g [26]: 3.86%; ID/g [27]: 1.09%; ID/g [28]: 0.33%; ID/g [29]: 40.33%; ID/g [30]: 0.83% | C[C@@H]1Cc2cc(O)ccc2[C@H]2CC[C@]3(C)[C@@H](O)[C@H](I)C[C@H]3[C@H]12 |
| 0.96 | 1.76 | 1.29 | 0.72 | 2.31 | 0.52 | 218.87 | 1.44 | 1.72 | 0.24 | 1.18 | 16.5 | 0.76 | 0.72 | 1.28 | 5.91 | 773.37 | 1.3 | 0.52 | 3.24 | ID/g [21]: 1.78%; ID/g [22]: 0.69%; ID/g [23]: 0.23%; ID/g [24]: 110.96%; ID/g [25]: 0.7%; ID/g [26]: 7.76%; ID/g [27]: 4.5%; ID/g [28]: 1.09%; ID/g [29]: 105.65%; ID/g [30]: 1.83% | CCO[C@H]1C[C@]2(C)[C@@H](O)[C@H](I)C[C@H]2[C@@H]2CCc3cc(O)ccc3[C@H]21 |

— ChEMBL document CHEMBL1126822, “7 alpha-Methyl- and 11 beta-ethoxy-substitution of [125I]-16 alpha-iodoestradiol: effect on estrogen receptor-mediated target tissue uptake” (J Med Chem, 1993)
